In ChEMBL document CHEMBL5252669, “Semisynthetic blasticidin S ester derivatives show enhanced antibiotic activity” (RSC Med Chem, 2023):
Converted amounts (≈) assume the structure as drawn. The source made the active and inactive calls. The rule behind the calls is not given here.

Assays:
Staphylococcus aureus [1] = assay: Antibacterial activity against methicillin resistant Staphylococcus aureus assessed as zone of inhibition incubated for 18 hrs by spot on lawn assay; assay type: functional, organism-based
In short: (§1)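 Spot-on-lawn assay. Plates of 1.5% agar in LB were overlaid with 0.7% LB agar seeded with overnight culture at 0.01 OD600. Aqueous 5 mg mL−1 solutions were spotted at 35, 25, 10 and 5 μg, with a 1:1 water/methanol vehicle spot. After 18 h at 37 °C, inhibition zone diameters were measured with a ruler.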

[2] = Selectivity index, ratio of CC50 for human MRC5 cells to IC50 for MexAB-OprM deleted Pseudomonas aeruginosa; assay type: toxicity; conditions: read-out: Ratio CC50/IC50
Saccharomyces cerevisiae = assay: Antifungal activity against Saccharomyces cerevisiae incubated for 16 hrs by broth microdilution method; assay type: functional
[3] = Selectivity index, ratio of CC50 for human MRC5 cells to IC50 for Acinetobacter baumannii ATCC 17978; assay type: toxicity; conditions: read-out: Ratio CC50/IC50
Staphylococcus aureus [4] = assay: Antibacterial activity against Staphylococcus aureus assessed as zone of inhibition incubated for 18 hrs by spot on lawn assay; assay type: functional, organism-based
In short: (§2)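 Overnight LB cultures diluted to OD600 0.01 in 0.7% LB top agar, overlaid on 1.5% LB agar; 5 mg mL−1 aqueous compound spotted at 35, 25, 10 and 5 μg with 1:1 water/methanol vehicle spot; 37 °C, 18 h; inhibition zone diameter measured by ruler.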

Klebsiella pneumoniae = assay: Antibacterial activity against Klebsiella pneumoniae ATCC 29665 incubated for 16 hrs by broth microdilution method; assay type: functional, organism-based; conditions: for IC50: ATCC 29665, 16 h; for MIC: ATCC 29665, time 16 hrs
[5] = Selectivity index, ratio of CC50 for human MRC5 cells to IC50 for methicillin resistant Staphylococcus aureus; assay type: toxicity; conditions: read-out: Ratio CC50/IC50
Candida albicans [6] = assay: Antifungal activity against Candida albicans assessed as zone of inhibition incubated for 18 hrs by spot on lawn assay; assay type: functional, organism-based; in short: as §2
Candida albicans [7] = assay: Antifungal activity against Candida albicans incubated for 16 hrs by broth microdilution method; assay type: functional
Enterococcus [8] = assay: Antibacterial activity against vancomycin-resistant Enterococcus assessed as zone of inhibition incubated for 18 hrs by spot on lawn assay; assay type: functional, organism-based; in short: as §1
Staphylococcus aureus [9] = assay: Antibacterial activity against NorA deleted Staphylococcus aureus assessed as zone of inhibition incubated for 18 hrs by spot on lawn assay; assay type: functional, organism-based; in short: as §2
Acinetobacter baumannii [10] = assay: Antibacterial activity against Acinetobacter baumannii ATCC 17978 incubated for 16 hrs by broth microdilution method; assay type: functional, organism-based; conditions: for IC50: ATCC 17978, 16 h; for MIC: ATCC 17978, time 16 hrs
[11] = Selectivity index, ratio of CC50 for human MRC5 cells to IC50 for NorA deleted Staphylococcus aureus; assay type: toxicity; conditions: read-out: Ratio CC50/IC50
[12] = Selectivity index, ratio of CC50 for human MRC5 cells to IC50 for Klebsiella pneumoniae ATCC 29665; assay type: toxicity; conditions: read-out: Ratio CC50/IC50
Enterococcus [13] = assay: Antibacterial activity against vancomycin-resistant Enterococcus incubated for 20 hrs by broth microdilution method
Enterococcus faecalis [14] = assay: Antibacterial activity against Enterococcus faecalis ATCC 29212 assessed as zone of inhibition incubated for 18 hrs by spot on lawn assay; assay type: functional, organism-based; in short: as §2
[15] = Selectivity index, ratio of CC50 for human MRC5 cells to IC50 for Enterococcus faecalis ATCC 29212; assay type: toxicity; conditions: read-out: Ratio CC50/IC50
Staphylococcus aureus [16] = assay: Antibacterial activity against methicillin resistant Staphylococcus aureus ATCC 43300 incubated for 16 hrs by broth microdilution method; assay type: functional, organism-based; conditions: for IC50: ATCC 43300, 16 h; for MIC: ATCC 43300, time 16 hrs
In short: (§3)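 Cation-adjusted Mueller-Hinton broth microdilution. Overnight cultures from single colonies were diluted to OD600 0.004. Final compound range was 256–2 μg mL−1 in 1:1 methanol/water vehicle, with doxycycline and vehicle controls. Plates were incubated 16 h at 37 °C. OD600 was normalized to controls, and MIC was the lowest concentration inhibiting >90% growth. Two biological replicates in duplicate; reported as a range.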

Staphylococcus aureus [17] = assay: Antibacterial activity against NorA deleted Staphylococcus aureus incubated for 16 hrs by broth microdilution method; assay type: functional, organism-based; conditions: for IC50: 16 h; for MIC: time 16 hrs; in short: as §3
[18] = Cytotoxicity against human MRC5 cells incubated for 24 hrs by MTS assay; assay type: toxicity, cell-based
In short: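 MRC-5 lung fibroblasts seeded 5000 per well; medium replaced with compound 16–192 μg mL−1 or matching 1:1 methanol:water vehicle; 24 h, then MTS 3–4 h; absorbance 490 nm; viability relative to untreated cells, normalized to vehicle; CC50 from two independent assays in duplicate, mean ± SD.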

Staphylococcus aureus [19] = assay: Antibacterial activity against wild type Staphylococcus aureus 8810 incubated for 16 hrs by broth microdilution method; assay type: functional, organism-based; conditions: for IC50: Staphylococcus aureus, 8810, 16 h; for MIC: Staphylococcus aureus, 8810, time 16 hrs; in short: as §3
Enterococcus faecalis [20] = assay: Antibacterial activity against Enterococcus faecalis ATCC 29212 incubated for 20 hrs by broth microdilution method; conditions: ATCC 29212, 20 h
[21] = Selectivity index, ratio of CC50 for human MRC5 cells to IC50 for vancomycin-resistant Enterococcus; assay type: toxicity; conditions: read-out: Ratio CC50/IC50
[22] = Selectivity index, ratio of CC50 for human MRC5 cells to IC50 for Staphylococcus aureus; assay type: toxicity; conditions: read-out: Ratio CC50/IC50
Pseudomonas aeruginosa = assay: Antibacterial activity against MexAB-OprM deleted Pseudomonas aeruginosa incubated for 16 hrs by broth microdilution method; assay type: functional, organism-based; conditions: for IC50: 16 h; for MIC: time 16 hrs
Acinetobacter baumannii [23] = assay: Potency index, ratio of blasticidin-S MIC to test compound MIC for Acinetobacter baumannii; assay type: functional
Escherichia coli = assay: Potency index, ratio of blasticidin-S MIC to test compound MIC for Escherichia coli; assay type: functional
Staphylococcus aureus [24] = assay: Potency index, ratio of blasticidin-S MIC to test compound MIC for Staphylococcus aureus; assay type: functional

Structure (SMILES) | selectivity ratio [2] | MIC (Saccharomyces cerevisiae) [µg/mL] | selectivity ratio [3] | IC50 (Klebsiella pneumoniae) [µg/mL] | MIC (Klebsiella pneumoniae) [µg/mL] | selectivity ratio [5] | MIC (Candida albicans [7]) [µg/mL] | IC50 (Acinetobacter baumannii [10]) [µg/mL] | MIC (Acinetobacter baumannii [10]) [µg/mL] | selectivity ratio [11] | selectivity ratio [12] | IC50 (Enterococcus [13]) [µg/mL] | MIC (Enterococcus [13]) [µg/mL] | selectivity ratio [15] | IC50 (Staphylococcus aureus [16]) [µg/mL] | MIC (Staphylococcus aureus [16]) [µg/mL] | IC50 (Staphylococcus aureus [17]) [µg/mL] | MIC (Staphylococcus aureus [17]) [µg/mL] | CC50 at 24 h [18] [µg/mL] | IC50 (Staphylococcus aureus [19]) [µg/mL] | also measured
COC(=O)[C@H]1O[C@@H](n2ccc(N)nc2=O)C=C[C@@H]1NC(=O)C[C@@H](N)CCN(C)C(=N)N | 0.5 | 32 (≈ 73.3 µM) | 1.8 | 34.3 (≈ 78.6 µM) | 64 (≈ 147 µM) | 1.7 | > 256 | 10.2 (≈ 23.4 µM) | 32 (≈ 73.3 µM) | 0.8 | 0.5 | 31 (≈ 71 µM) | 64 (≈ 147 µM) | 2 | 10.4 (≈ 23.8 µM) | 16 (≈ 36.7 µM) | 21.5 (≈ 49.3 µM) | 32 (≈ 73.3 µM) | 18.3 (≈ 41.9 µM) | 11.4 (≈ 26.1 µM) | Activity (Staphylococcus aureus [1]): Active; Activity (Staphylococcus aureus [4]): Active; Activity (Candida albicans [6]): inactive; Activity (Enterococcus [8]): Active; Activity (Staphylococcus aureus [9]): Active; Activity (Enterococcus faecalis [14]): Active; MIC (Staphylococcus aureus [19]): 32 µg/mL (≈ 73.3 µM); IC50 (Enterococcus faecalis [20]): 9.2 µg/mL (≈ 21.1 µM); MIC (Enterococcus faecalis [20]): 16 µg/mL (≈ 36.7 µM); selectivity ratio [21]: 0.6; selectivity ratio [22]: 1.6; IC50 (Pseudomonas aeruginosa): 35.1 µg/mL (≈ 80.4 µM); MIC (Pseudomonas aeruginosa): 128 µg/mL (≈ 293 µM)
CCOC(=O)[C@H]1O[C@@H](n2ccc(N)nc2=O)C=C[C@@H]1NC(=O)C[C@@H](N)CCN(C)C(=N)N.Cl.Cl.Cl | 0.1 | 32 | 0.3 | 73.9 | > 128 | 0.5 | > 256 | 30.4 | 64 | 0.4 | 0.1 | 34.4 | 64 | 0.9 | 17 | 32 | 20 | 32 | 8.9 | 11.6 | Activity (Staphylococcus aureus [1]): Active; Activity (Staphylococcus aureus [4]): Active; Activity (Candida albicans [6]): inactive; Activity (Enterococcus [8]): Active; Activity (Staphylococcus aureus [9]): Active; Activity (Enterococcus faecalis [14]): Active; MIC (Staphylococcus aureus [19]): 32 µg/mL; IC50 (Enterococcus faecalis [20]): 9.9 µg/mL; MIC (Enterococcus faecalis [20]): 16 µg/mL; selectivity ratio [21]: 0.3; selectivity ratio [22]: 0.8; IC50 (Pseudomonas aeruginosa): 67 µg/mL; MIC (Pseudomonas aeruginosa): > 128 µg/mL
C#CCCCOC(=O)[C@H]1O[C@@H](n2ccc(N)nc2=O)C=C[C@@H]1NC(=O)C[C@@H](N)CCN(C)C(=N)N | 0.7 | 64 (≈ 131 µM) | 0.8 | 92.3 (≈ 189 µM) | > 128 | 1.7 | > 128 | 61.5 (≈ 126 µM) | > 128 | 1.4 | 0.5 | 72.1 (≈ 148 µM) | 128 (≈ 262 µM) | 4.1 | 29.2 (≈ 59.8 µM) | 64 (≈ 131 µM) | 36 (≈ 73.7 µM) | 64 (≈ 131 µM) | 50.4 (≈ 103 µM) | 19.3 (≈ 39.5 µM) | Activity (Staphylococcus aureus [1]): Active; Activity (Staphylococcus aureus [4]): Active; Activity (Candida albicans [6]): inactive; Activity (Enterococcus [8]): Active; Activity (Staphylococcus aureus [9]): Active; Activity (Enterococcus faecalis [14]): Active; MIC (Staphylococcus aureus [19]): 64 µg/mL (≈ 131 µM); IC50 (Enterococcus faecalis [20]): 12.2 µg/mL (≈ 25 µM); MIC (Enterococcus faecalis [20]): 32 µg/mL (≈ 65.5 µM); selectivity ratio [21]: 0.7; selectivity ratio [22]: 2.6; IC50 (Pseudomonas aeruginosa): 74.3 µg/mL (≈ 152 µM); MIC (Pseudomonas aeruginosa): > 128 µg/mL
CN(CC[C@H](N)CC(=O)N[C@H]1C=C[C@H](n2ccc(N)nc2=O)O[C@@H]1C(=O)OCCc1ccccc1)C(=N)N | 0.2 | 64 (≈ 122 µM) | 0.2 | 57.1 (≈ 108 µM) | > 128 | 1.2 | > 128 | 113 (≈ 215 µM) | > 128 | 0.7 | 0.3 | 13.8 (≈ 26.2 µM) | 32 (≈ 60.8 µM) | 2.7 | 16.1 (≈ 30.6 µM) | 32 (≈ 60.8 µM) | 27.3 (≈ 51.8 µM) | 64 (≈ 122 µM) | 18.5 (≈ 35.1 µM) | 18.1 (≈ 34.4 µM) | Activity (Staphylococcus aureus [1]): Active; Activity (Staphylococcus aureus [4]): Active; Activity (Candida albicans [6]): inactive; Activity (Enterococcus [8]): Active; Activity (Staphylococcus aureus [9]): Active; Activity (Enterococcus faecalis [14]): Active; MIC (Staphylococcus aureus [19]): 64 µg/mL (≈ 122 µM); IC50 (Enterococcus faecalis [20]): 6.9 µg/mL (≈ 13.1 µM); MIC (Enterococcus faecalis [20]): 8 µg/mL (≈ 15.2 µM); selectivity ratio [21]: 1.4; selectivity ratio [22]: 1; IC50 (Pseudomonas aeruginosa): 76.9 µg/mL (≈ 146 µM); MIC (Pseudomonas aeruginosa): > 128 µg/mL
CN(CC[C@H](N)CC(=O)N[C@H]1C=C[C@H](n2ccc(N)nc2=O)O[C@@H]1C(N)=O)C(=N)N.Cl.Cl.Cl | 0.5 | 64 | 3 | 9.3 | 16 | 0.6 | 256 | 3 | 8 | 0.2 | 1 | 69.6 | 128 | 0.7 | 15.4 | 32 | 41.6 | 64 | 9.4 | 15.2 | PI (Acinetobacter baumannii [23]): 16; PI (Escherichia coli): 8; MIC (Staphylococcus aureus [19]): 32 µg/mL; PI (Staphylococcus aureus [24]): 8; IC50 (Enterococcus faecalis [20]): 12.9 µg/mL; MIC (Enterococcus faecalis [20]): 32 µg/mL; selectivity ratio [21]: 0.1; selectivity ratio [22]: 0.6; IC50 (Pseudomonas aeruginosa): 19.7 µg/mL; MIC (Pseudomonas aeruginosa): 64 µg/mL
